Several values for one entry are separate records, joined by “and”; a condition that tells them apart may be missing. Equal values may be shown once.
Test system: U2OS
Assay: Multiplex assay against U2OS
Format: toxicity, cell-based
Conditions: human, number of replicates 2
Outline: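 At seeding, live cells were stained with Hoechst33342, BioTracker Green Microtubule Cytoskeleton Dye, MitoTracker Red and Annexin V Alexa Fluor 680. After compound addition they were imaged on a CQ1 microscope at 37°C and 5% CO2, and CellPathfinder machine-learning gating sorted them into Hoechst high-intensity objects or normal cells, with normal cells further split into healthy, pyknosed or fragmented nuclei and pyknosed cells into mitotic or apoptotic. Tubulin, mitochondrial-mass and membrane-permeability phenotypes are given as per cents of cells with healthy nuclei.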

[1] = 12 h, 1 µM, compound concentration 1 uM
[2] = 12 h, 10 µM, compound concentration 10 uM
[3] = 24 h, 1 µM, compound concentration 1 uM
[4] = 24 h, 10 µM, compound concentration 10 uM
[5] = 48 h, 1 µM, compound concentration 1 uM
[6] = 48 h, 10 µM, compound concentration 10 uM

Compound: COc1cc(N(C)c2ccnc3ccc(C(F)(F)F)cc23)cc(OC)c1OC
- Population Apoptotic (%) [1]: 75% and 100%
- Population Healthy Nuclei (%) [1]: 84% and 54%
- Population Hoechst High Intensity Objects (%) [1]: 0%
- Population Membrane Permeable-Phenotype (%) [1]: 2% and 8%
- Population Mitochondria Different-Phenotype (%) [1]: 3% and 0%
- Population Mitotic Cells (%) [1]: 25% and 0%
- Population Normal (%) [1]: 100%
- Population Pyknosed Nuclei (%) [1]: 10% and 22%
- Population Tubulin-Different-Phenotype (%) [1]: 76% and 50%
- Population Apoptotic (%) [2]: 50% and 51%
- Population Healthy Nuclei (%) [2]: 65% and 78%
- Population Hoechst High Intensity Objects (%) [2]: 0%
- Population Membrane Permeable-Phenotype (%) [2]: 10% and 4%
- Population Mitochondria Different-Phenotype (%) [2]: 10% and 5%
- Population Mitotic Cells (%) [2]: 50% and 48%
- Population Normal (%) [2]: 100%
- Population Pyknosed Nuclei (%) [2]: 6% and 16%
- Population Tubulin-Different-Phenotype (%) [2]: 26% and 34%
- Population Apoptotic (%) [3]: 100% and 86%
- Population Fragmented Nuclei (%) [3]: 10% and 3%
- Population Healthy Nuclei (%) [3]: 75% and 92%
- Population Hoechst High Intensity Objects (%) [3]: 0%
- Population Membrane Permeable-Phenotype (%) [3]: 0%
- Population Mitochondria Different-Phenotype (%) [3]: 4% and 0%
- Population Mitotic Cells (%) [3]: 0% and 13%
- Population Normal (%) [3]: 100%
- Population Pyknosed Nuclei (%) [3]: 14% and 4%
- Population Tubulin-Different-Phenotype (%) [3]: 57% and 76%
- Population Apoptotic (%) [4]: 66% and 75%
- Population Healthy Nuclei (%) [4]: 65% and 79%
- Population Hoechst High Intensity Objects (%) [4]: 0%
- Population Membrane Permeable-Phenotype (%) [4]: 0% and 5%
- Population Mitochondria Different-Phenotype (%) [4]: 14% and 9%
- Population Mitotic Cells (%) [4]: 33% and 24%
- Population Normal (%) [4]: 100%
- Population Pyknosed Nuclei (%) [4]: 9% and 15%
- Population Tubulin-Different-Phenotype (%) [4]: 47% and 45%
- Population Apoptotic (%) [5]: 75% and 73%
- Population Fragmented Nuclei (%) [5]: 11% and 3%
- Population Healthy Nuclei (%) [5]: 80% and 90%
- Population Hoechst High Intensity Objects (%) [5]: 0%
- Population Membrane Permeable-Phenotype (%) [5]: 2% and 1%
- Population Mitochondria Different-Phenotype (%) [5]: 2% and 0%
- Population Mitotic Cells (%) [5]: 25% and 26%
- Population Normal (%) [5]: 100%
- Population Pyknosed Nuclei (%) [5]: 7% and 6%
- Population Tubulin-Different-Phenotype (%) [5]: 76% and 84%
- Population Apoptotic (%) [6]: 66% and 72%
- Population Healthy Nuclei (%) [6]: 58% and 87%
- Population Hoechst High Intensity Objects (%) [6]: 0%
- Population Membrane Permeable-Phenotype (%) [6]: 11% and 3%
- Population Mitochondria Different-Phenotype (%) [6]: 14% and 4%
- Population Mitotic Cells (%) [6]: 33% and 27%
- Population Normal (%) [6]: 100%
- Population Pyknosed Nuclei (%) [6]: 26% and 9%
- Population Tubulin-Different-Phenotype (%) [6]: 40% and 49%

Compound: Cc1ccc2c(N)c(C(=O)NC3CCc4cc(N5CC6CCC(C5)N6)ccc4C3)sc2n1.O=CO (centres undefined)
- Population Apoptotic (%) [1]: 100% and 51%
- Population Fragmented Nuclei (%) [1]: 11% and 6%
- Population Healthy Nuclei (%) [1]: 70% and 76%
- Population Hoechst High Intensity Objects (%) [1]: 0%
- Population Membrane Permeable-Phenotype (%) [1]: 16% and 7%
- Population Normal (%) [1]: 100%
- Population Pyknosed Nuclei (%) [1]: 17% and 16%
- Population Tubulin-Different-Phenotype (%) [1]: 19% and 25%
- Population Apoptotic (%) [2]: 36% and 24%
- Population Healthy Nuclei (%) [2]: 22% and 29%
- Population Hoechst High Intensity Objects (%) [2]: 3% and 12%
- Population Membrane Permeable-Phenotype (%) [2]: 16% and 11%
- Population Mitochondria Different-Phenotype (%) [2]: 50% and 51%
- Population Mitotic Cells (%) [2]: 63% and 75%
- Population Normal (%) [2]: 96% and 87%
- Population Pyknosed Nuclei (%) [2]: 35% and 56%
- Population Tubulin-Different-Phenotype (%) [2]: 50%
- Population Apoptotic (%) [3]: 69% and 75%
- Population Fragmented Nuclei (%) [3]: 4% and 5%
- Population Healthy Nuclei (%) [3]: 69% and 77%
- Population Hoechst High Intensity Objects (%) [3]: 0%
- Population Membrane Permeable-Phenotype (%) [3]: 17% and 6%
- Population Mitotic Cells (%) [3]: 30% and 24%
- Population Normal (%) [3]: 100%
- Population Pyknosed Nuclei (%) [3]: 26% and 16%
- Population Tubulin-Different-Phenotype (%) [3]: 26% and 23%
- Population Apoptotic (%) [4]: 56%
- Population Healthy Nuclei (%) [4]: 19% and 22%
- Population Hoechst High Intensity Objects (%) [4]: 8% and 11%
- Population Mitochondria Different-Phenotype (%) [4]: 75% and 69%
- Population Mitotic Cells (%) [4]: 43%
- Population Normal (%) [4]: 91% and 88%
- Population Pyknosed Nuclei (%) [4]: 39% and 64%
- Population Tubulin-Different-Phenotype (%) [4]: 50% and 60%
- Population Apoptotic (%) [5]: 80% and 88%
- Population Fragmented Nuclei (%) [5]: 7% and 5%
- Population Healthy Nuclei (%) [5]: 49% and 66%
- Population Hoechst High Intensity Objects (%) [5]: 0%
- Population Membrane Permeable-Phenotype (%) [5]: 14% and 19%
- Population Mitochondria Different-Phenotype (%) [5]: 25% and 53%
- Population Mitotic Cells (%) [5]: 20% and 11%
- Population Normal (%) [5]: 100%
- Population Pyknosed Nuclei (%) [5]: 43% and 28%
- Population Tubulin-Different-Phenotype (%) [5]: 21% and 40%
- Population Apoptotic (%) [6]: 53% and 87%
- Population Healthy Nuclei (%) [6]: 31% and 12%
- Population Membrane Permeable-Phenotype (%) [6]: 53% and 57%
- Population Mitochondria Different-Phenotype (%) [6]: 84%
- Population Normal (%) [6]: 95% and 83%
- Population Pyknosed Nuclei (%) [6]: 36% and 80%
- Population Tubulin-Different-Phenotype (%) [6]: 100% and 73%

Compound: CS(=O)(=O)c1ccc(C(=O)Nc2ccc(F)c(COc3ccc(Br)cc3CNCCO)c2)c(Cl)c1.O=CO
- Population Apoptotic (%) [1]: 50% and 63%
- Population Healthy Nuclei (%) [1]: 75% and 84%
- Population Hoechst High Intensity Objects (%) [1]: 0%
- Population Mitotic Cells (%) [1]: 50% and 36%
- Population Apoptotic (%) [2]: 85% and 58%
- Population Healthy Nuclei (%) [2]: 80% and 77%
- Population Hoechst High Intensity Objects (%) [2]: 2% and 0%
- Population Mitotic Cells (%) [2]: 14% and 41%
- Population Apoptotic (%) [3]: 62% and 73%
- Population Healthy Nuclei (%) [3]: 74% and 90%
- Population Hoechst High Intensity Objects (%) [3]: 0%
- Population Mitotic Cells (%) [3]: 37% and 26%
- Population Apoptotic (%) [4]: 90% and 71%
- Population Healthy Nuclei (%) [4]: 68%
- Population Hoechst High Intensity Objects (%) [4]: 0%
- Population Apoptotic (%) [5]: 83%
- Population Healthy Nuclei (%) [5]: 81% and 87%
- Population Hoechst High Intensity Objects (%) [5]: 0%
- Population Mitotic Cells (%) [5]: 16%
- Population Apoptotic (%) [6]: 66% and 89%
- Population Healthy Nuclei (%) [6]: 45% and 67%
- Population Hoechst High Intensity Objects (%) [6]: 0%

— ChEMBL document CHEMBL5303300, “EUbOPEN Chemogenomics Library - Multiplex” (2023)
